ChEMBL document CHEMBL1129978, “Effect of structural modification of enol-carboxamide-type nonsteroidal antiinflammatory drugs on COX-2/COX-1 selectivity” (J Med Chem, 1997)

How the values were obtained:
[1] = biological target: T1, Prostaglandin G/H synthase 1 (Homo sapiens, UniProt P23219); experiment: Inhibition of human Prostaglandin G/H synthase 1 at 10 ug/mL expressed as mean percent inhibition of control PGE-2 production
Summary of the method: (§1)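 Human COX-1 and COX-2 genes expressed in a baculovirus system; microsomes prepared from High Five insect cells and used as the enzyme source. Activity read as PGE2 production. Each dose run in duplicate wells within each experiment, and values given as mean percent inhibition of control PGE2.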

[2] = biological target: T1, Prostaglandin G/H synthase 1; experiment: Inhibition of human Prostaglandin G/H synthase 1 at 1 ug/mL expressed as mean percent inhibition of control PGE-2 production; summary of the method: as §1
[3] = biological target: T1, Prostaglandin G/H synthase 1; experiment: Inhibition of human Prostaglandin G/H synthase 1 at 0.1 ug/mL expressed as mean percent inhibition of control PGE-2 production; summary of the method: as §1

T1 sequence (P23219 whole entry): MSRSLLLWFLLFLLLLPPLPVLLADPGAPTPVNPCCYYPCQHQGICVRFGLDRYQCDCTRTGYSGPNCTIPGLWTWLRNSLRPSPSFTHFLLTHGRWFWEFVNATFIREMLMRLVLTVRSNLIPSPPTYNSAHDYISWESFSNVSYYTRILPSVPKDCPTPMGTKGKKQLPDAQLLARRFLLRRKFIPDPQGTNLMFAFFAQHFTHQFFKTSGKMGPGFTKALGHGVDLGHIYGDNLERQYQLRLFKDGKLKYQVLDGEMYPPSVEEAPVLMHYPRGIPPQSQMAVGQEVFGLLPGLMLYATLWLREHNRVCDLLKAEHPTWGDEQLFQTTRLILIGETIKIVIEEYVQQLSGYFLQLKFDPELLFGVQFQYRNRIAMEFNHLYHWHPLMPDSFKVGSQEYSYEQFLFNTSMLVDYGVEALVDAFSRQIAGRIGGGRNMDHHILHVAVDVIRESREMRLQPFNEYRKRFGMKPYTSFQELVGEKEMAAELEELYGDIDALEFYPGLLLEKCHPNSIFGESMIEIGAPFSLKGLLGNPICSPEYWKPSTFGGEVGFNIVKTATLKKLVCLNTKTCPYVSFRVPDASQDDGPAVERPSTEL

| Compound | inhibition [1] | inhibition [2] | inhibition [3] |
| --- | --- | --- | --- |
| CN1C(C(=O)Nc2ccccn2)=C(O)c2c(ccc3ccccc23)S1(=O)=O | 25% | -10% | – |
| Cc1cc2c(s1)C(C(=O)Nc1ccccn1)=C(O)N(C)S2(=O)=O | 82% | 53% | 15% |
| Cc1cnc(NC(=O)C2=C(O)c3sc4cc(Cl)ccc4c3S(=O)(=O)N2C)s1 | 100% | 100% | 58% |
| Cc1coc(NC(=O)C2=C(O)c3ccccc3S(=O)(=O)N2C)n1 | -7% | 5% | 5% |
| COc1ccc2c(c1)c1c(n2C)C(O)=C(C(=O)Nc2nccs2)N(C)S1(=O)=O | 86% | 33% | 3% |
| CN1C(C(=O)Nc2nccs2)=C(O)c2c(c3ccccc3n2C)S1(=O)=O | 97% | 44% | -2% |
| CN1C(O)=C(C(=O)Nc2nccs2)c2ccc(Cl)cc2S1(=O)=O | 99% | 66% | -8% |
| Cc1cnc(NC(=O)C2=C(O)c3ccc(Cl)cc3S(=O)(=O)N2C)s1 | 85% | 36% | -9% |
| Cc1cnc(NC(=O)C2=C(O)c3ccccc3SC2)s1 | 35% | 29% | 16% |
| Cc1cnc(NC(=O)C2=C(O)c3ccccc3S(=O)(=O)N2)s1 | 41% | 18% | 14% |
| Cc1cnc(NC(=O)C2=C(O)c3cc(F)ccc3S(=O)(=O)N2C)s1 | 56% | 21% | 2% |
| Cc1cnc(NC(=O)C2=C(O)N(C)S(=O)(=O)c3ccccc32)s1 | 66% | 18% | 3% |
| CCn1c2c(c3ccccc31)S(=O)(=O)N(C)C(C(=O)Nc1ccccn1)=C2O | 25% | -1% | -4% |
| CN1C(O)=C(C(=O)Nc2ccc(Cl)cc2Cl)c2c(ccc(Cl)c2Cl)S1(=O)=O | 98% | 55% | 19% |
| CN1C(O)=C(C(=O)Nc2ccccn2)c2ccccc2S1(=O)=O | 53% | 17% | 10% |

Second part, the compound after the results:

| inhibition [1] | inhibition [2] | inhibition [3] | Compound |
| --- | --- | --- | --- |
| 38% | 34% | 15% | CN1C(C(=O)Nc2ccc(Cl)cc2)=C(O)c2ccc3ccccc3c2S1(=O)=O |
| 24% | 3% | 13% | CN1C(C(=O)c2c[nH]c3ccccc23)=C(O)c2ccccc2S1(=O)=O |
| – | 10% | 1% | CN1C(C(=O)Nc2ccccc2)=C(O)c2c(c3cc(Cl)ccc3n2C)S1(=O)=O |
| 78% | 42% | 13% | CN1C(=O)/C(=C(/O)Nc2ccccc2)c2cc(Cl)ccc2C1=O |
| 100% | 88% | 54% | CN1C(O)=C(C(=O)Nc2ccc(Br)cc2)c2ccccc2S1(=O)=O |
| 40% | 16% | 6% | CN1C(C(=O)Nc2ccc(Cl)cc2)=C(O)c2cc(F)ccc2S1(=O)=O |
| 17% | 16% | 15% | CN1C(C(=O)Nc2ccccc2)=C(O)c2cc(Cl)ccc2S1(=O)=O |
| 12% | 10% | 15% | CC1Sc2ccc(Cl)cc2C(O)=C1C(=O)Nc1cccc(Cl)c1 (stereo not given) |
| 54% | 26% | 31% | O=C(Nc1cccc(Cl)c1)C1=C(O)c2cc(Cl)ccc2SC1 |
| 21% | -1% | 0% | Cc1ccc2c(c1)C(O)=C(C(=O)Nc1ccc(Cl)cc1)N(C)S2(=O)=O |
| 83% | 35% | 8% | Cc1cnc(N/C(O)=C2\C(=O)N(Cc3ccccc3)C(=O)c3ccc(Cl)cc32)s1 |
| 90% | 28% | – | CN1C(C(=O)Nc2ccccn2)=C(O)c2c(c3cc(Cl)ccc3n2C)S1(=O)=O |
| 43% | 14% | 3% | CN1C(C(=O)Nc2ccccn2)=C(O)c2cc(Cl)ccc2S1(=O)=O |
| 97% | 98% | 63% | Cc1ccc2c(c1)S(=O)(=O)N(C)C(O)=C2C(=O)Nc1ccccc1Cl |
| 5% | 0% | -9% | CCn1c2c(c3ccccc31)S(=O)(=O)N(C)C(C(=O)Nc1ccccc1)=C2O |
| – | 5% | -9% | Cc1ccc2c(c1)C(O)=C(C(=O)Nc1ccccn1)N(C)S2(=O)=O |
| 97% | 97% | 33% | CN1C(O)=C(C(=O)Nc2ccc(Br)cc2)c2cc(Cl)ccc2S1(=O)=O |
| 83% | 75% | 19% | O=C(Nc1cccc(Cl)c1)C1=C(O)c2ccccc2SC1 |
